# Assay results gathered from unrelated publications.
# Protocols differ between the studies behind these lines.
# Target: Calcium/calmodulin-dependent protein kinase type II subunit delta (CAMK2D, Homo sapiens, UniProt Q13557)
SMILES,assay,setting,measurement,value
CCN(CC)CCNC(=O)c1c(C)[nH]c(/C=C2\C(=O)Nc3ccc(F)cc32)c1C,"enzyme activity, inhibitor",0.3 µM,inhibition,92%
Cc1c(NC(=O)c2cc(C(N)=O)nc3cc(F)ccc23)c(C(F)(F)F)nn1Cc1ccc(C#N)cc1,"cell-free assay, competition with immobilised ligand",1 µM,remaining binding,90%
O=C(Nc1cnn(-c2csc(C(=O)NC3COC3)c2)c1)Nc1ccccc1Cl,"enzyme activity, inhibitor",5 µM,remaining activity,103%
O=C(O)[C@@H]1[C@@H](Cn2nnc3ccccc3c2=O)CC[C@H]1C(=O)c1ccc(OCCC2CCOCC2)cc1,"cell-free assay, competition with immobilised ligand",1 µM,remaining binding,100%
C[S+]([O-])c1ccc(-c2nc(-c3ccncc3)c(-c3ccc(F)cc3)[nH]2)cc1 (stereo not drawn),cell-free assay,0.5 µM,remaining signal,103%
COc1cc2ncnc(Nc3ccc(Oc4ccccc4)c(C)c3C)c2cc1OC,"enzyme activity, inhibitor",1 µM,inhibition,2%
COc1cc(Nc2c(C#N)cnc3cc(OCCCN4CCN(C)CC4)c(OC)cc23)c(Cl)cc1Cl,cell-free assay,0.5 µM,remaining signal,94.6%
Cc1ccc(Nc2nccc(N(C)c3ccc4c(C)n(C)nc4c3)n2)cc1S(N)(=O)=O,"enzyme activity, inhibitor",0.3 µM,inhibition,63%
CN1CC(Oc2cnc(C#N)cc2-c2ccn3nc(NC(=O)C4CC4)cc3c2)C1,"enzyme activity, inhibitor",1 µM,inhibition,-3%
O=C(NCc1ncc(C(F)(F)F)cc1Cl)c1ccc2c(c1)C1(CCS(=O)(=O)CC1)[C@H](C1CC1)N2S(=O)(=O)c1ccc(F)cc1,"cell-free assay, competition with immobilised ligand",1 µM,remaining binding,100%
CC(C)(C)c1nc2c(s1)c1nc(N)ncc1c1ccc(NS(=O)(=O)c3c(F)cccc3F)c(F)c12,"enzyme activity, inhibitor, radiometric",1 µM,remaining activity,96%
O=C(NS(=O)(=O)c1ccc(NCC2CCOCC2)c([N+](=O)[O-])c1)c1ccc(N2CCN(Cc3ccc(C(F)(F)F)cc3-c3ccc(Cl)cc3)CC2)cc1Oc1cnc2[nH]ccc2c1,"cell-free assay, competition with immobilised ligand",1 µM,remaining binding,100%
CC(C)c1ccc(NC(=O)c2cccs2)c(-c2nc3ccccc3[nH]c2=O)c1,"enzyme activity, inhibitor",1 µM,activity vs control,102%
CCOC(=O)c1cc2cc(-c3cc(C(=O)NCc4ccc(C(=O)O)cc4)nn3C)ccc2[nH]1,"cell-free assay, competition with immobilised ligand",0.1 µM,remaining binding,91%
CNC(=O)c1cc(Oc2ccc(NC(=O)Nc3ccc(Cl)c(C(F)(F)F)c3)cc2)ccn1,"enzyme activity, inhibitor",0.3 µM,inhibition,56%
Cc1ccc(C(=O)Nc2ccc(CN3CCN(C)CC3)c(C(F)(F)F)c2)cc1C#Cc1cnc2cccnn12,enzyme activity,23.5 nM,remaining activity,96%
O=C(Nc1cnn(-c2csc(C(=O)NC3COC3)c2)c1)Nc1c(F)cccc1Cl,"enzyme activity, inhibitor",5 µM,remaining activity,93.5%
Cc1ccc(-n2nc(C(C)(C)C)cc2NC(=O)Nc2ccc(OCCN3CCOCC3)c3ccccc23)cc1,"enzyme activity, inhibitor",10 µM,inhibition,22%
c1ccc(CNc2nc(N3CCOc4ccccc43)nc3c2CCCC3)cc1,"target engagement in cells, inhibitor, chemoproteomics",20 mM,inhibition,-17.7%
CCN(CC)c1ccc(C2=NNC(=O)CC2C)cc1[N+](=O)[O-] (stereo not drawn),"enzyme activity, inhibitor",10 µM,remaining activity,104%
O=C1Nc2ccc(Cl)cc2C1=Cc1cc(Cl)c(O)c(Cl)c1,cell-free assay,0.5 µM,remaining signal,80.2%
CC(=O)N1CCC(c2ccc(C(=O)NC(=N)N)cc2C(F)(F)F)CC1,"cell-free assay, competition with immobilised ligand",1 µM,remaining binding,100%
C[C@@H]1CCN(C(=O)CC#N)C[C@@H]1N(C)c1ncnc2[nH]ccc12,cell-free assay,0.5 µM,remaining signal,98.2%
NS(=O)(=O)c1cc(NC(=O)Cc2ccccc2)ccc1Oc1cccc(Cl)c1,"cell-free assay, competition with immobilised ligand",1 µM,remaining binding,97%
Cc1cnc(NC2CCOCC2)nc1-n1cnc(C(=O)NC(CN)c2cc(F)cc(Cl)c2)c1 (stereo not drawn),"enzyme activity, inhibitor, radiometric",1 µM,remaining activity,91%
CC(C)(O)c1cncc(-c2nc3ccc(F)cc3n2C2CC2)c1,"cell-free assay, competition with immobilised ligand",1 µM,remaining binding,100%
Cc1cc(NC(=O)c2cccc3cc(-c4cccc5[nH]nc(N)c45)ccc23)ccc1F,"enzyme activity, inhibitor",0.1 µM,activity vs control,102%
